Consider two molecules from ChEMBL document CHEMBL1158389, “Highly twisted adamantyl arotinoids: synthesis, antiproliferative effects and RXR transactivation profiles” (Eur J Med Chem, 2009).

The source made the active and inactive calls. The rule behind the calls is not given here.

Assay [1] concerns Jurkat. Put plainly: Antiproliferative activity against human Jurkat T cells after 48 hrs by MTT assay.
Assay [2] relates to PC-3. In words: Antiproliferative activity against human PC3 cells at 4 uM after 48 hrs by MTT assay. In kind it is functional. The settings on record: PC-3, 48 h. The essentials:
(§1)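 Epithelial cancer lines came from ATCC and were seeded the day before in complete medium: PC-3, SkOV3 and A549 at 3,000/well; MiaPaCa-2 and BxPC-3 at 4,000; T-47D and MDA-MB-468 at 5,000. Medium was switched to 0.5% FBS just before exposure to 4 μM. Read-out was MTT (4 h, 37 °C), SDS/HCl solubilisation, A595 minus cell-free blank. Growth inhibition was taken versus DMSO (≤0.1% v/v) controls, ≥2 experiments in triplicate.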

Assay [3] deals with A549. Put plainly: Antiproliferative activity against human A549 cells at 4 uM after 72 hrs by MTT assay. Type of assay: functional. The settings on record: A549, 72 h. An outline of the steps:
as §1

Assay [4] relates to MIA PaCa-2. In words: Antiproliferative activity against human MIAPaCa2 cells at 4 uM after 48 hrs by MTT assay. In kind it is functional. The settings on record: MIA PaCa-2, 48 h. The essentials:
as §1
(In general: Formazan colour is commonly taken as a measure of viable cells.)

The subject of assay [5] is BXPC-3. In words: Antiproliferative activity against human BxPC3 cells at 4 uM after 48 hrs by MTT assay. The settings on record: BXPC-3, 48 h. Type of assay: functional. An outline of the steps:
as §1

The subject of assay [6] is T47D. In words: Antiproliferative activity against human T47D cells at 4 uM after 48 hrs by MTT assay. In kind it is functional. An outline of the steps:
as §1

In assay [7] the test system is Jurkat. In words: Induction of apoptosis in human Jurkat T cells assessed as induction of DEVDase activity at 4 uM after 4 hrs by fluorescence assay. In kind it is functional, cell-based. The essentials: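 Jurkat cells (40,000/well, 10^6 cells/mL, RPMI with 0.5% FBS) were treated for 4 h; controls got 0.1% DMSO. Lysis was in CE buffer (PIPES pH 7, NP-40, cytochalasin B, protease inhibitors) for 30 min at 4 °C. Lysates were mixed with 2x caspase buffer (HEPES pH 7.4, CHAPS, sucrose) holding 100 μM Ac-DEVD-AFC and incubated at 37 °C for 30 min. AFC was read every 2 min, ex 390/em 510 nm.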

Assay [8] concerns Jurkat. Put plainly: Antiproliferative activity against human Jurkat T cells at 62.5 nM after 48 hrs by MTT assay. In kind it is functional, cell-based. An outline of the steps: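 Jurkat T cells were resuspended at 10^5 cells/mL in RPMI with 0.5% FBS (10,000/well) and seeded immediately before dosing at 62.5 nM–2 μM for two days. Viability was read by MTT (4 h, 37 °C), formazan dissolved in 10% SDS/10 mM HCl, A595 with cell-free background subtracted. Values are relative to DMSO controls (≤0.1% v/v); at least two experiments in triplicate.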

Assay [9] concerns the target T1, Retinoic acid receptor alpha (Homo sapiens) (UniProt P10276).
T1 sequence (whole entry): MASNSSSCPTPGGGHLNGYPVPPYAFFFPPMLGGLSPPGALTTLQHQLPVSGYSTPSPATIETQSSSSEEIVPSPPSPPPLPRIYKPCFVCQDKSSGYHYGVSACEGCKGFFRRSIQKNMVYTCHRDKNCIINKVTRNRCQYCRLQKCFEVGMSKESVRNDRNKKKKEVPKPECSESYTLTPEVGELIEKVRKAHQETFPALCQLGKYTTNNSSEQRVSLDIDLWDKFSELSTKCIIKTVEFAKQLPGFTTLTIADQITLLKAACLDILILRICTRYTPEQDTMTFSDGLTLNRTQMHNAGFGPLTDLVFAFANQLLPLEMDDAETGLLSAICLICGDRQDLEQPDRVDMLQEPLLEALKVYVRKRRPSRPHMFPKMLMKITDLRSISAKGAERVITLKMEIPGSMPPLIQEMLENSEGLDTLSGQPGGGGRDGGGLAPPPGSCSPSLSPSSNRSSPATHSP
Put plainly: Transactivation of Gal4-LBD fused human RARalpha (156 to 454) transfected in african green monkey CV1 cells assessed as luciferase activity at 2 uM after 6 hrs by Dual-light chemiluminescent assay. Type of assay: cell-based. As to conditions: CV-1.

Assay [10] deals with T1, Retinoic acid receptor alpha (Homo sapiens). In words: Inhibition of transactivation activity of Gal4-LBD fused human RARalpha (156 to 454) transfected in atRA-stimulated african green monkey CV1 cells at 4 uM after 6 hrs by Dual-light chemiluminescent assay. In kind it is cell-based. As to conditions: CV-1. An outline of the steps: (§2)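 Gal4 DBD (1–147) was fused to hRARα (156–462) or hRARβ (169–448) LBD. CV-1 cells (20,000/well) were co-transfected with 10 ng Gal4-LBD, 100 ng UAS-luciferase and 25 ng β-gal vector. After 16 h the medium was replaced with medium containing 5% charcoal-treated FBS. Cells got atRA plus test compound at 10-, 40- or 200-fold excess (0.2, 0.8, 4 μM) for 6 h. Luciferase and β-galactosidase were read by chemiluminescence.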

The target in assay [11] is T2, Retinoic acid receptor beta (Homo sapiens) (UniProt P10826).
T2 sequence (whole entry): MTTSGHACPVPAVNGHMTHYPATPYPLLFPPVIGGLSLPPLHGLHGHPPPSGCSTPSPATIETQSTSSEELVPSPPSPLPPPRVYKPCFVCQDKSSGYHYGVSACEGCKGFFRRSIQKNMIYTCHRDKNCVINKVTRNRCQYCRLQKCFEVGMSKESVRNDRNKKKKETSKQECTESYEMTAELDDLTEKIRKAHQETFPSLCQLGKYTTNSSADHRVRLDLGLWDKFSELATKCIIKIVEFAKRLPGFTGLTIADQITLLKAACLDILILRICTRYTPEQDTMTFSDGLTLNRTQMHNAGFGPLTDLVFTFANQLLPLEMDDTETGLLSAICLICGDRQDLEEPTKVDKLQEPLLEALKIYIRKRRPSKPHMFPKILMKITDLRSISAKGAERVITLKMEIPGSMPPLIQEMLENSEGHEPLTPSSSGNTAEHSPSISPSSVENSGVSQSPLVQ
Put plainly: Inhibition of transactivation activity of Gal4-LBD fused human RARbeta (169 to 448) transfected in atRA-stimulated african green monkey CV1 cells at 4 uM after 6 hrs by Dual-light chemiluminescent assay. Type of assay: cell-based. The settings on record: CV-1. An outline of the steps: as §2

The target of assay [12] is T3, Retinoic acid receptor RXR-alpha (Mus musculus) (UniProt P28700).
T3 sequence (whole entry): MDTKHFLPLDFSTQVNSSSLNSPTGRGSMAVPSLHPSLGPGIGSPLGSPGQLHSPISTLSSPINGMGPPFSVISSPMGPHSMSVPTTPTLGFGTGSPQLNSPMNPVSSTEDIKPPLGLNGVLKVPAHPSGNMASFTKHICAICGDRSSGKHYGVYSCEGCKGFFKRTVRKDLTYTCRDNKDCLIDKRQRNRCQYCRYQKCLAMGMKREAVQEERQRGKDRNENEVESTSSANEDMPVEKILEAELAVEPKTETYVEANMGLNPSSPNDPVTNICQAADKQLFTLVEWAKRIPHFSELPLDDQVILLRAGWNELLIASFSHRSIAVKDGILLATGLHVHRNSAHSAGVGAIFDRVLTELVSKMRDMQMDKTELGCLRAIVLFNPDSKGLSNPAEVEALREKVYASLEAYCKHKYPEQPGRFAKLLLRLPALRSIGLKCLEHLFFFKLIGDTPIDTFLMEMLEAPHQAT
In words: Transactivation of Gal4-LBD fused mouse RXRalpha (218 to 467) transfected in african green monkey CV1 cells assessed as luciferase activity at 2 uM after 6 hrs by Dual-light chemiluminescent assay relative to LGD1069. Type of assay: cell-based. The settings on record: CV-1.

For orientation: IC50 means the midpoint of a concentration-inhibition curve. The inhibition is how much of the control response was suppressed. With `COCCOCOc1cc(C)c(-c2ccc3cc(C(=O)O)ccc3c2Cl)cc1C12CC3CC(CC(C3)C1)C2`, inhibition in assay [1] was half-maximal at 707 nM (IC50). Moreover, the inhibition at 4 µM in assay [2] stood at 97.6%; in assay [3], 88.1%; in assay [4] it was 63.7%; in assay [5], 70.2%; in assay [6], 46.1%. For the same molecule, the outcome in assay [7] was Active. Besides, the result in [8], in assay [9] and in [11] was inactive. This molecule also returned an inhibition in [10] of 27%. Moreover, the Activity in [12] worked out at 45%.
`COCCOCOc1cc(C)c(-c2ccc(CC(=O)O)cc2Cl)cc1C12CC3CC(CC(C3)C1)C2`: the inhibition at 4 µM in assay [2] turned out to be 52.2%; in [3], 7.9%; in assay [4] it was 6.3%; in assay [5] it was 14%; in assay [6], 27.6%. Further, the result in [9] and in assay [11] was inactive. Also, in assay [10], the inhibition is 43.7%.
